In ChEMBL document CHEMBL3588805, “Characterization and Biological Activities of Ocellatin Peptides from the Skin Secretion of the Frog Leptodactylus pustulatus” (J Nat Prod, 2015) one finds Activity, MIC and hemolysis data, which are given here for two molecules.

Data set [1] relates to Escherichia coli. The data set can be described thus: Induction of morphological changes in Escherichia coli ATCC 25922 assessed as cell structural perturbation at 190 uM incubated for 24 hrs by atomic force microscopy. The class given is functional, organism-based.
For data set [2], the system named is Escherichia coli. The data set can be described thus: Induction of morphological changes in Escherichia coli ATCC 25922 assessed as cell cytoplasmic content release at 190 uM incubated for 24 hrs by atomic force microscopy. The class given is functional, organism-based.
The subject of data set [3] is Escherichia coli. Description: Induction of morphological changes in Escherichia coli ATCC 25922 assessed as cell shape changes release at 190 uM incubated for 24 hrs by atomic force microscopy. The class given is functional, organism-based.
Data set [4] in a line: Cytotoxicity against mouse NIH/3T3 cells at antibacterial MIC (Escherichia coli ATCC 25922) assessed as reduction in cell index incubated for 60 hrs. To be noted: nih3t3, 60 h. The class given is cell-based.
The subject of data set [5] is Escherichia coli. The data set can be described thus: Antibacterial activity against Escherichia coli ATCC 25922 assessed as inhibition of visible bacterial growth incubated at 37 degC for 24 hrs by CLSI protocol based method. The class given is functional. The conditions noted are these: ATCC 25922, 24 h. The procedure, abridged:
(§1)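 Broth microdilution per CLSI 2012. Strains grown at 37 °C in Mueller-Hinton broth to log phase (1 × 10^8 CFU/mL). Peptide 2-fold serial dilutions, 6.25–800 μg/mL, in Mueller-Hinton broth; final inoculum 5 × 10^5 CFU/mL per well. Aerobic incubation 24 h at 37 °C. MIC is the lowest concentration with no visible growth (A600 < 0.05). Meropenem control for Gram-negatives, oxacillin for S. aureus. Triplicate, two independent experiments.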

The subject of another data set is Staphylococcus aureus. Description: Antibacterial activity against Staphylococcus aureus […] assessed as inhibition of visible bacterial growth incubated at 37 degC for 24 hrs by CLSI protocol based method. The class given is functional. The procedure, abridged: as §1
Another data set deals with Klebsiella pneumoniae. Description: Antibacterial activity against Klebsiella pneumoniae ATCC 700603 assessed as inhibition of visible bacterial growth incubated at 37 degC for 24 hrs by CLSI protocol based method. The class given is functional. The conditions noted are these: ATCC 700603, 24 h. The procedure, abridged:
as §1

In another data set the test system is Salmonella enterica. Description: Antibacterial activity against Salmonella choleraesuis ATCC 14028 assessed as inhibition of visible bacterial growth incubated at 37 degC for 24 hrs by CLSI protocol based method. The class given is functional. The conditions noted are these: ATCC 14028, 24 h. The procedure, abridged:
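Strain grown at 37 °C in Mueller-Hinton broth to log phase (1 × 10^8 CFU/mL). Broth microdilution per CLSI (2012) with 2-fold peptide dilutions in Mueller-Hinton broth, 6.25–800 μg/mL, final inoculum 5 × 10^5 CFU/mL. Incubated 24 h, 37 °C, aerobic. MIC is the lowest concentration giving absorbance below 0.05 at 600 nm. Meropenem control. Triplicate, two independent experiments.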

A short description of data set [6]: Toxicity in human RBC assessed as induction of hemolysis at antibacterial MIC (Escherichia coli ATCC 25922) incubated for 1 hr at 37 degC. The class given is cell-based, Erythrocyte. To be noted: human red blood cells (RBC), read-out: Activity. The procedure, abridged: (§2)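 Human RBCs collected in EDTA (1.8 mg/mL), washed three times, resuspended in 0.85% saline, mixed with an equal volume of peptide solution (100–800 μg/mL). 1 h at 37 °C, centrifuged at 10000g for 1 min, supernatant absorbance read at 550 nm. Saline and 0.1% (v/v) Triton X as 0 and 100% controls. % hemolysis = (A peptide − A saline)/(A Triton − A saline) × 100.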

A short description of data set [7]: Toxicity in human RBC assessed as induction of hemolysis at 800 ug/mL incubated for 1 hr at 37 degC. The class given is cell-based, Erythrocyte. To be noted: human red blood cells (RBC), read-out: Activity. The procedure, abridged:
as §2

Data set [8] concerns Escherichia coli. The data set can be described thus: Induction of cell envelope morphological changes in Escherichia coli ATCC 25922 at 190 uM incubated for 24 hrs by atomic force microscopy. The class given is functional, organism-based.
Data set [9] concerns Escherichia coli. Description: Induction of morphological changes in Escherichia coli ATCC 25922 assessed as reduction in number of pili at 190 uM incubated for 24 hrs by atomic force microscopy. The class given is functional, organism-based.

Values after ≈ are worked out from the molar mass of the structure shown. Active and inactive are the calls of the source. The rule behind the calls is not given here. Where a SMILES comes first, the peptide text is derived from it. A value given as a limit tells only on which side of the number the result lay.

Turning to `CC[C@H](C)[C@H](NC(=O)[C@H](CCCCN)NC(=O)CNC(=O)[C@H](CCSC)NC(=O)[C@H](C)NC(=O)[C@H](Cc1cnc[nH]1)NC(=O)[C@H](C)NC(=O)[C@@H](NC(=O)[C@H](CC(C)C)NC(=O)[C@H](CCC(N)=O)NC(=O)[C@H](CCCCN)NC(=O)CNC(=O)[C@H](C)NC(=O)CNC(=O)[C@H](CCCCN)NC(=O)[C@@H](NC(=O)[C@@H](NC(=O)[C@H](CC(=O)O)NC(=O)[C@H](Cc1ccccc1)NC(=O)[C@@H](NC(=O)CN)C(C)C)[C@@H](C)CC)[C@@H](C)CC)[C@@H](C)CC)C(=O)N[C@@H](C)C(=O)N[C@@H](CCC(=O)O)C(=O)N[C@@H](CCCCN)C(=O)N[C@H](C(=O)NCC(=O)N[C@@H](CC(C)C)C(=O)N[C@@H](CC(N)=O)C(=O)N[C@@H](CCCCN)C(=O)N[C@@H](CC(=O)O)C(=O)NCC(=O)N[C@@H](CC(N)=O)C(=O)O)C(C)C` (H-GVFDIIKGAGKQLIAHAMGKIAEKVGLNKDGN-OH), the outcome with Escherichia coli [1], in the data set on Escherichia coli [2], in the data set with Escherichia coli [3], with Escherichia coli [8] and in the data set on Escherichia coli [9] was Active. Moreover, the Activity result in data set [4] is “Non-toxic”. The MIC in the data set on Escherichia coli [5] was 60 µM (≈ 198 µg/mL); in the data set with Staphylococcus aureus, 240 µM (≈ 791 µg/mL); in the data set with Klebsiella pneumoniae, more than 240 µM; in the data set with Salmonella enterica, 240 µM (≈ 791 µg/mL). Besides, the hemolysis at 1 h in [6] is 0.06%. Besides, the hemolysis at 1 h, 800 ug/mL in [7] was determined as 13.7%.
Consider `CC[C@H](C)[C@H](NC(=O)[C@H](C)NC(=O)[C@H](Cc1cnc[nH]1)NC(=O)[C@H](C)NC(=O)[C@@H](NC(=O)[C@H](CC(C)C)NC(=O)[C@H](CC(=O)O)NC(=O)[C@H](CCCCN)NC(=O)CNC(=O)[C@H](C)NC(=O)CNC(=O)[C@H](CCCCN)NC(=O)[C@@H](NC(=O)[C@@H](NC(=O)[C@H](CC(=O)O)NC(=O)[C@@H](NC(=O)[C@@H](NC(=O)CN)C(C)C)[C@@H](C)CC)[C@@H](C)CC)[C@@H](C)CC)[C@@H](C)CC)C(=O)NCC(=O)N[C@@H](CCCCN)C(=O)N[C@@H](CC(C)C)C(=O)N[C@@H](C)C(=O)N[C@@H](CCC(=O)O)C(=O)N[C@@H](CCCCN)C(=O)N[C@H](C(N)=O)C(C)C` (H-GVIDIIKGAGKDLIAHAIGKLAEKV-NH2), for which, in data set [4], the Activity entry is given as “Non-toxic”. Moreover, the MIC is 320 µM (≈ 809 µg/mL) in the data set with Escherichia coli [5], more than 320 µM with Staphylococcus aureus, more than 320 µM in the data set with Klebsiella pneumoniae and more than 320 µM with Salmonella enterica. Further, the hemolysis at 1 h in data set [6] was determined as 0.69%. In addition, the hemolysis at 1 h, 800 ug/mL in [7] is 0.69%.
